The source made the active and inactive calls. No cut-off for these calls is given here.
What was measured:
[1] = Toxicity in cynomolgus monkey for 28 days; parameters: species or system Macaca fascicularis; settings: in vivo
Outline: (§1)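 Cynomolgus monkeys, 32 in total, 3–5 per group. Dosed for 28 days with vehicle or 6, 12 or 20 mg/kg; the high dose was raised to 25 mg/kg/day after 1 week. Two males and two females from the control and high-dose groups were followed through a further 2-week treatment-free period. Deaths and clinical signs recorded.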

[2] = AUC (0 to infinity) in male Sprague-Dawley rat at 30 mg/kg, po by LC-MS/MS analysis; assay type: ADME, organism-based; parameters: dose 30 mg/kg, time infinity, route oral; settings: in vivo
Outline: (§2)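 Rats of each sex received a single oral dose of 30 mg/kg. Plasma concentration–time profiles of parent were determined separately for females and males.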

Rattus norvegicus [3] = assay: Toxicity in single po dosed rat assessed as increase in peak inspiratory flow at 100 to 300 mg/kg, po administered as single dose; assay type: organism-based; settings: in vivo
[4] = target: T1, Mitogen-activated protein kinase 14 (Homo sapiens, UniProt Q16539); assay: Inhibition of p38alpha MAPK (unknown origin) by beta-galactosidase enzyme complementation assay
Escherichia coli = assay: Genotoxicity in Escherichia coli in presence of S9 fraction by Ames test; assay type: toxicity
Outline: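 Bacterial reverse mutation (Ames) test in S. typhimurium and E. coli strains, run with and without S9 mix.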

[5] = Drug excretion in human urine at 10 to 50 mg, po administered as single dose up to 36 hrs; assay type: ADME, organism-based; settings: read-out: Drug excretion
Outline: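 Healthy subjects, single oral dose. Urine collected at 0–6, 6–12, 12–24 and 24–36 h post dose and analysed for parent and metabolite. Excreted amount expressed relative to administered dose.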

[6] = Cmax in female Sprague-Dawley rat at 30 mg/kg, po by LC-MS/MS analysis; assay type: ADME, organism-based; parameters: dose 30 mg/kg, route oral; settings: in vivo
[7] = Drug metabolism in human primary hepatocytes assessed as CBS-3728 formation at 10 to 100 uM; assay type: ADME, cell-based, Hepatocyte
[8] = target: Voltage-gated inwardly rectifying potassium channel KCNH2 (Homo sapiens, UniProt Q12809); assay: Inhibition of human ERG expressed in HEK293 cells by patch clamp method; assay type: cell-based
Rattus norvegicus [9] = assay: Antiarthritic activity in Lewis rat assessed as change in paw volume at 25 mg/kg, po bid administered for 10 days; assay type: functional, organism-based
Outline: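 Collagen-induced arthritis in male Lewis rats (5–6 per group). Groups received vehicle, dexamethasone 1 mg/kg, test item 50 mg/kg once daily, or 25 mg/kg twice daily for 10 days. Body weight, arthritic score and paw volume were monitored, and serum COMP was measured at the end.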

Rattus norvegicus [10] = assay: Toxicity in Sprague-Dawley rat assessed as dyspnea at 2000 mg/kg, po administered via gavage measured on day 1 and 2; assay type: organism-based; settings: in vivo
Rattus norvegicus [11] = assay: In vivo inhibition of P38 MAPKalpha in Lewis rat assessed as decrease in LPS-stimulated TNFalpha level in serum at 10 mg/kg, po pretreated for 1 hr followed by LPS addition measured after 1.5 hrs post dose relative to control; assay type: functional
Outline: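 Lewis rats, n = 8/group: females dosed orally at 10 mg/kg at −1, −3 or −5 h relative to LPS challenge, plus one male group dosed at −1 h. Male and female vehicle controls were given at −1 h. Serum TNFα was measured after LPS and compared with vehicle.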

Rattus norvegicus [12] = assay: Toxicity in Sprague-Dawley rat assessed as increase in abdomen size at 150 mg/kg, po administered via gavage for daily 28 days followed by 2 weeks off without dosing; assay type: organism-based; settings: in vivo
Rattus norvegicus [13] = assay: Toxicity in Sprague-Dawley rat assessed as hypoactivity at 2000 mg/kg, po administered via gavage measured on day 1 and 2; assay type: organism-based; settings: in vivo
Cynomolgus monkey [14] = assay: Toxicity in cynomolgus monkey assessed as decrease in PQ at 6 to 20 mg/kg, po; assay type: organism-based, Macaca fascicularis; settings: in vivo
[15] = target: T1, Mitogen-activated protein kinase 14; assay: Inhibition of MKK6-mediated p38alpha MAPK (unknown origin) phosphorylation up to 10 uM
Rattus norvegicus [16] = assay: Toxicity in Sprague-Dawley rat assessed as increase in hunched posture at 150 mg/kg, po administered via gavage for daily 28 days followed by 2 weeks off without dosing; assay type: organism-based; settings: in vivo
Liver = assay: Drug metabolism in human liver microsomes assessed as 4-(4-(4-fluorophenyl)-1-methyl-2-(methylsulfonyl)-1H-imidazol-5-yl)pyridin-2-amine formation at 10 to 100 uM; assay type: ADME, microsome
Outline: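 Test compound incubated at 10, 30 and 100 μM with liver microsomes from rat, Cynomolgus monkey or human, and metabolites monitored.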

Cynomolgus monkey [17] = assay: Toxicity in cynomolgus monkey assessed as death at 6 to 20 mg/kg followed by after 1 week high dose treatment of 25 mg/kg at 1 week post first dose for 28 days followed by 2 weeks off without dosing; assay type: organism-based, Macaca fascicularis; settings: in vivo; outline: as §1
Rattus norvegicus [18] = assay: Toxicity in rat assessed as effect on respiratory rate by measuring increase in peak expiratory flow 300 mg/kg, po administered as single dose; assay type: organism-based; settings: in vivo
[19] = AUC (0 to infinity) in mongrel dog at 30 mg/kg, po by LC-MS/MS analysis; assay type: ADME, organism-based, Canis lupus familiaris; parameters: dose 30 mg/kg, time infinity, route oral; settings: in vivo
Outline: (§3)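 Two mongrel dogs received a single oral dose of 30 mg/kg. Blood was sampled from 0.25 to 24 h and plasma parent concentrations were determined.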

[20] = Half life in female Sprague-Dawley rat at 30 mg/kg, po by LC-MS/MS analysis; assay type: ADME, organism-based; settings: in vivo
[21] = target: Mitogen-activated protein kinase 10 (Homo sapiens) (UniProt P53779); assay: Inhibition of JNK3 (unknown origin) at 10 uM relative to control
[22] = Half life in cynomolgus monkey at 20 mg/kg, po measured on day 1 and 27 post dose by LC-MS/MS analysis; assay type: ADME, organism-based, Macaca fascicularis; settings: in vivo
Outline: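 Cynomolgus monkeys were dosed orally at 6, 12 and 20 mg/kg daily in a 4-week toxicity study. Blood was sampled from 0.5 to 24 h post dose on days 1 and 27. Individual profiles of parent and metabolite gave Tmax, Cmax, T1/2 and AUC0–24.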

Rattus norvegicus [23] = assay: Toxicity in Sprague-Dawley rat assessed as increase in ptyalism at 150 mg/kg, po administered via gavage for daily 28 days followed by 2 weeks off without dosing; assay type: organism-based; settings: in vivo
[24] = Tmax in cynomolgus monkey at 20 mg/kg, po measured on day 1 and 27 post dose by LC-MS/MS analysis; assay type: ADME, organism-based, Macaca fascicularis; settings: in vivo
[25] = AUC (0 to infinity) in female Sprague-Dawley rat at 30 mg/kg, po by LC-MS/MS analysis; assay type: ADME, organism-based; parameters: dose 30 mg/kg, time infinity, route oral; settings: in vivo; outline: as §2
Saccharomyces cerevisiae = assay: Inhibition of yeast CK1 at 10 uM relative to control
[26] = target: Dual specificity mitogen-activated protein kinase kinase 7 (Homo sapiens) (UniProt O14733); assay: Inhibition of MKK7beta (unknown origin) at 10 uM relative to control
[27] = Tmax in mongrel dog at 30 mg/kg, po by LC-MS/MS analysis; assay type: ADME, organism-based, Canis lupus familiaris; settings: in vivo
Rattus norvegicus [28] = assay: Toxicity in Sprague-Dawley rat assessed as mortality at 2000 mg/kg, po administered via gavage after 14 days; assay type: organism-based; settings: in vivo, 336 h
Rattus norvegicus [29] = assay: Toxicity in rat assessed as effect on central nervous system at 30 to 300 mg/kg, po administered as single dose; assay type: organism-based; settings: in vivo
[30] = AUC (0 to t) in mongrel dog at 30 mg/kg, po by LC-MS/MS analysis; assay type: ADME, organism-based, Canis lupus familiaris; settings: in vivo; outline: as §3
[31] = target: Ephrin type-B receptor 2 (Homo sapiens) (UniProt P29323); assay: Inhibition of EphB2 (unknown origin) at 10 uM relative to control
Chain of Ephrin type-B receptor 2 (Homo sapiens) (P29323 whole entry): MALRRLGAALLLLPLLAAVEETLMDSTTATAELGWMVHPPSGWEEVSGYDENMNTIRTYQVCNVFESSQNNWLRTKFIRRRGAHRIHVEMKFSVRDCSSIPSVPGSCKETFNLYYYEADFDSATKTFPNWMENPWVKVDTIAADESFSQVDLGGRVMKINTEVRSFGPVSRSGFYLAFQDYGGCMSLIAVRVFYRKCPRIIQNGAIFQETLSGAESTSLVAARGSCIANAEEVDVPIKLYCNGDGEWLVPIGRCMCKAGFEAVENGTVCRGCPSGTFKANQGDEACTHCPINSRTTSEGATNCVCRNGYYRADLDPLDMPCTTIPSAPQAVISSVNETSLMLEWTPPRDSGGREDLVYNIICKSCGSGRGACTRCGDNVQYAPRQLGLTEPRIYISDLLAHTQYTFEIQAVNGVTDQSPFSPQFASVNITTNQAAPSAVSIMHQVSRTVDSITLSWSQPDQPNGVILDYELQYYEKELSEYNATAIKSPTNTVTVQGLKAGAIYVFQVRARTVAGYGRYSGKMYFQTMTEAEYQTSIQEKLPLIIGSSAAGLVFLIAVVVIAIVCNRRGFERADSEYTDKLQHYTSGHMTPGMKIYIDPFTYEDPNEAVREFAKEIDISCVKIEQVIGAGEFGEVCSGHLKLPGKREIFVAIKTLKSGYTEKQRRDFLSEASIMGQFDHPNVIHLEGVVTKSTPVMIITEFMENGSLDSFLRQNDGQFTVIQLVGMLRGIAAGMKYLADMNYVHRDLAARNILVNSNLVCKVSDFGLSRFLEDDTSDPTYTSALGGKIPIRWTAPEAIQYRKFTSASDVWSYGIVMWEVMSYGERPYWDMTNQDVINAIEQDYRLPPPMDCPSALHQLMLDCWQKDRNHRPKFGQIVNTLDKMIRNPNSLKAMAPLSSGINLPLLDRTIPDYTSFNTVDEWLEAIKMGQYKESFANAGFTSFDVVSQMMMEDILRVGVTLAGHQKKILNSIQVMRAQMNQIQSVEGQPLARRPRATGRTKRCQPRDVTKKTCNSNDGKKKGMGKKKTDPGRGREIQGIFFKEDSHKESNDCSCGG

T1 sequence (Q16539 whole entry): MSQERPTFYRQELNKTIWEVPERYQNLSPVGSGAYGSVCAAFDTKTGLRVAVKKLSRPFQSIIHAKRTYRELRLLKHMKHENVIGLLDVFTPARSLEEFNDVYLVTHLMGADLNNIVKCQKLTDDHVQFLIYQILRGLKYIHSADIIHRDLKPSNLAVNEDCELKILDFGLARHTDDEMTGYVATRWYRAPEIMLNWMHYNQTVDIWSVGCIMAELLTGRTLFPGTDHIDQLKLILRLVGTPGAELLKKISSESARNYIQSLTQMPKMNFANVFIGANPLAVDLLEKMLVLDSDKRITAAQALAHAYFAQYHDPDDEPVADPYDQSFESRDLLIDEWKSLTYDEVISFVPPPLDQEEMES
Chain of Dual specificity mitogen-activated protein kinase kinase 7 (Homo sapiens) (O14733 whole entry): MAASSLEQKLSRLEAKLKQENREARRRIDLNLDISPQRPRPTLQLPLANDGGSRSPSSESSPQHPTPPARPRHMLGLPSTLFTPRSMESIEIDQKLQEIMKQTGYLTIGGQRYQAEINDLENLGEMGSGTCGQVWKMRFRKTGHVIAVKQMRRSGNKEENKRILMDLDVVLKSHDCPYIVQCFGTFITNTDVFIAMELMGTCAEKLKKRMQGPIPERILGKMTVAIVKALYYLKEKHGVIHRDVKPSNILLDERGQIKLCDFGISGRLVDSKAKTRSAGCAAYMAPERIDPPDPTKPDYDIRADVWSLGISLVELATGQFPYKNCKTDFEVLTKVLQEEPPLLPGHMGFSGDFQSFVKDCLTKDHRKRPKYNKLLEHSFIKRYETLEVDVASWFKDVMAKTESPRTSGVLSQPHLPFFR
Chain of Mitogen-activated protein kinase 10 (Homo sapiens) (P53779 whole entry): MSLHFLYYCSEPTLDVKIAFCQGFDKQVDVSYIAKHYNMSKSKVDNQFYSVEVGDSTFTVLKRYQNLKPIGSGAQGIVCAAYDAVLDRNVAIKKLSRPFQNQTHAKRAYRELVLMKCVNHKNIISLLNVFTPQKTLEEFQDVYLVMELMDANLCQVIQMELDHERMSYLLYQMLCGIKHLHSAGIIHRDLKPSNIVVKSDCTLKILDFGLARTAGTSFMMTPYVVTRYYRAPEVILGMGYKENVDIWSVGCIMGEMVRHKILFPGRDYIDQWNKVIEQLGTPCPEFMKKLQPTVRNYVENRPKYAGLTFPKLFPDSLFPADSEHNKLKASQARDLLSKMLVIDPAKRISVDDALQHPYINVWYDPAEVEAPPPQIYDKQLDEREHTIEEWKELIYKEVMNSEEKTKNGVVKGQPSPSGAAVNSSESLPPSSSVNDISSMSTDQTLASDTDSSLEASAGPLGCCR
Chain of Voltage-gated inwardly rectifying potassium channel KCNH2 (Q12809 whole entry): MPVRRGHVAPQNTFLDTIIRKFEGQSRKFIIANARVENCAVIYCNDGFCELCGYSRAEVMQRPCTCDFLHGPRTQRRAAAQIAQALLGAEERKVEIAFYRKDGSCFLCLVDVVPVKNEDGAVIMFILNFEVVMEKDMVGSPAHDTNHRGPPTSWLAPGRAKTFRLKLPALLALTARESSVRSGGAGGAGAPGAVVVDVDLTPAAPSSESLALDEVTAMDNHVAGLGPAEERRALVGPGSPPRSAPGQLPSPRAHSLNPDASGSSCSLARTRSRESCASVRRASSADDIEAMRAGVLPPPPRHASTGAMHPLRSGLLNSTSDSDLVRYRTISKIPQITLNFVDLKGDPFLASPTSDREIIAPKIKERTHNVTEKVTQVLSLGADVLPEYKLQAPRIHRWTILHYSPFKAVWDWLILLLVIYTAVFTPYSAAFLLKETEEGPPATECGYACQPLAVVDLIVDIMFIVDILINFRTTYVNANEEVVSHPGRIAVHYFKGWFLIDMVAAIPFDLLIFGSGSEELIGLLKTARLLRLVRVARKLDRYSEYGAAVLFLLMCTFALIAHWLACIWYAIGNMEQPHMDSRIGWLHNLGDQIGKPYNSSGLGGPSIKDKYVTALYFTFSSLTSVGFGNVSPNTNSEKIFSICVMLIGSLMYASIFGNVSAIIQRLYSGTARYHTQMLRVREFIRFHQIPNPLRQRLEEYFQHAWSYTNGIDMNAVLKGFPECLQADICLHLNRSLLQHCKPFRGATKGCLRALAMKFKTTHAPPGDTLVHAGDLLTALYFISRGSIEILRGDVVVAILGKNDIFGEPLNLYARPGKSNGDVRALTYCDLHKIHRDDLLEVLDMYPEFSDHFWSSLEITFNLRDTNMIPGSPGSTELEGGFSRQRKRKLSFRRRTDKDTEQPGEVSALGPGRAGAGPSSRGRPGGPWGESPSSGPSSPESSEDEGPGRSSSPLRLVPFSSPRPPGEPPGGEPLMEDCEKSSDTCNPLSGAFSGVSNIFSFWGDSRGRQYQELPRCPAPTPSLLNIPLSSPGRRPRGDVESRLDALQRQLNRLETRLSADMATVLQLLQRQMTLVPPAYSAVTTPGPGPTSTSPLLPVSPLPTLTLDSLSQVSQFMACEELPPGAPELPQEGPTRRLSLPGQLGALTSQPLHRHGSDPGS

CC(=O)Nc1cc(-c2c(-c3ccc(F)cc3)nc([S+](C)[O-])n2C)ccn1 (stereo not given)
MTD at 672 h [1]: 20 mg/kg
NOAEL at 672 h [1]: > 25 mg/kg
AUC(0-inf) [2]: 29.8 µM·h
Activity (Rattus norvegicus [3]): Toxic
IC50 [4]: 0.5 µM
Activity (Escherichia coli): Non-Toxic
dose excreted at 36 h [5]: 6%
Cmax [6]: 4.8 µM
Drug metabolism [7]: Metabolite_Detected
IC50 [8]: 213 µM
Activity (Rattus norvegicus [9]): inactive
Activity (Rattus norvegicus [10]): Toxic
inhibition in vivo at 10 mg/kg (Rattus norvegicus [11]): 76%
Activity (Rattus norvegicus [12]): Toxic
Activity (Rattus norvegicus [13]): Toxic
Activity (Cynomolgus monkey [14]): Toxic
inhibition [15]: inactive
Activity (Rattus norvegicus [16]): Toxic
Drug metabolism (Liver): Metabolite_Detected
Activity (Cynomolgus monkey [17]): Non-Toxic
Activity (Rattus norvegicus [18]): Toxic
AUC(0-inf) [19]: 96.8 µM·h
half-life [20]: 2.2 h
inhibition [21]: 76%
half-life [22]: 4.8 h
Activity (Rattus norvegicus [23]): Toxic
Tmax [24]: 4 h
AUC(0-inf) [25]: 40.9 µM·h
inhibition (Saccharomyces cerevisiae): 97%
inhibition [26]: 101%
Tmax [27]: 2 h
Activity (Rattus norvegicus [28]): Non-Toxic
Activity (Rattus norvegicus [29]): Non-Toxic
AUC(0-t) [30]: 95 µM·h
inhibition [31]: 60%

From ChEMBL document CHEMBL4028848, “Discovery of N-{4-[5-(4-Fluorophenyl)-3-methyl-2-methylsulfanyl-3H-imidazol-4-yl]-pyridin-2-yl}-acetamide (CBS-3595), a Dual p38α MAPK/PDE-4 Inhibitor with Activity against TNFα-Related Diseases” (J Med Chem, 2017)
